Source: PubChem
STAT3 blocker: IL-6 driven STAT3 reporter inhibitors, primary screen, U3A cells, luciferase, luminescence, MLSCN library; IL-6 STAT3-luciferase reporter; host cell line lacks STAT1; inhibition, % at 5.5 µM; 190,000 compounds, 0.89% hits; AID 862, 2007;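 active means inhibition above the mean inhibition across all screened compounds plus 3 SD, cut at about 44% in these data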;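 further: 0% = DMSO only wells and 100% = 100 µM nifuroxazide control wells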
STAT1 activator: STAT1 signaling activators, primary screen, cell-based, HTS, luciferase reporter; 200,000 compounds, 2.6% hits; activation (% of control), % at 5.5 µM; NIH 3T3 STAT1-luciferase reporter, IFN-gamma, luminescence; 100% = IFN-gamma alone, no compound;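 active means activation above the screen-wide mean activation plus 3 SD, cut at about 130% in these data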;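 further: raw ratio to IFN-gamma control signal so 100% means no change and 0% no light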
STAT3 act: IL-6 driven STAT3 reporter potentiators, primary screen, U3A cells, luciferase, luminescence, MLSCN library; IL-6 STAT3-luciferase reporter; 100% = signal with IL-6 EC80 alone; activation (% of control), % at 5.6 µM; 190,000 compounds, 0.91% hits;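 active means activation above the screen-wide mean of compound activation plus 3 SD, cut at about 130% in these data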;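 further: 0% = background luminescence of wells with medium and substrate only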
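Detection: reporter luminescence signal / Assay system: STAT1-lacking human U3A cells, STAT3 luciferase reporter / Incubation: compound pre-incubation 1 h before IL-6, then 6 h stimulation at 37 °C / Control set: IL-6-only high control / Read-out: % activation relative to IL-6 control / Probe or stimulus: Interleukin-6, 33 ng/mL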
STAT1 inh: STAT1 signaling inhibitors, primary screen, cell-based, HTS, luciferase reporter | NIH 3T3 STAT1-luciferase reporter, IFN-gamma, luminescence | inhibition, % at 5.5 µM | 200,000 compounds, 0.35% hits | AID 920, 2007;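 active means inhibition above a set limit, the mean inhibition across all tested compounds plus 3 SD, cut at about 34% in these data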;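 further: 0% = IFN-gamma with DMSO and 100% = IFN-gamma with 300 µM nifuroxazide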
STAT1 activ conf: STAT1 signaling activators, confirmation, cell-based, HTS, luciferase reporter; activation (% of control), % at 5.7 µM; NIH 3T3 STAT1-luciferase reporter, IFN-gamma potentiation, luminescence; 100% = IFN-gamma EC80 alone, no compound; AID 1262, 2008; shares compounds with STAT1 activator; 1,200 compounds, 97% hits;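 active means activation above a set limit carried over from the earlier primary STAT1 screen, cut at about 140% in these data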;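 further: simple ratio to median IFN-gamma plus DMSO wells so 0% means no light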
NFkB act STAT1ct: NF-kB reporter activators, TNF-alpha stimulated, counter-screen for STAT1 activator project, cell-based, HEK293T, luciferase luminescence; shares compounds with STAT1 activator; 100% = TNF-alpha with vehicle only; activation (% of control), % at 5.7 µM; 1,200 compounds, 43% hits;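 active means activation above the mean of solvent-only control wells plus 3 SD, set per campaign, cut at about 130% in these data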;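 further: TNF-alpha given at a submaximal dose yielding about 80% of full reporter signal; values are well signal over median control so 100% means no change and 0% no light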
STAT3 act 2: STAT3 reporter activation by STAT1 hits, confirmation, counter-screen for STAT1 activator project, U3A cells, luciferase, luminescence; IL-6; cells lack STAT1; 100 = IL-6 alone, no compound effect; 1,200 compounds, 46% hits; activation (% of control), % at 5.7 µM; shares compounds with STAT1 activator;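 active means activation above the solvent-only control well mean plus 3 SD, set per plate batch, cut at about 110% in these data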;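 further: 0% = no luminescence and 100% = median IL-6 plus DMSO wells; higher means more STAT3 reporter activation so hits are non-selective activators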
An asterisk follows results filed as active; · = no result shown. Shown are actives, neighbours in structure and some others; about 4.3% of the full set was active somewhere.

SMILES	STAT3 blocker	STAT1 activator	STAT3 act	STAT1 inh	STAT1 activ conf	NFkB act STAT1ct	STAT3 act 2
O=C(CCc1nnc(CCCc2ccccc2)o1)N1CCCCCC1	-1.8	153.4*	105.5	-61.1	142.4*	121.8	107.5
CC(/C=N/NC(=O)c1cccs1)=C\c1ccco1	2.5	171.4*	102.2	-73.2	172.6*	128.0	109.5
CC(=O)Nc1sc2c(c1-c1nc3ccccc3s1)CCN(C(C)C)C2	·	285.1*	·	-206.1	202.5*	190.9*	201.7*
CCN(CC)S(=O)(=O)c1ccc(NC(=O)COC(=O)c2ccc(-n3nc(C)cc3C)cc2)cc1	1.5	96.9	98.8	-0.9	·	·	·
COCC(=O)Nc1ccc(C(=O)Nc2ccccc2Cl)cc1	14.5	110.4	92.1	-12.6	·	·	·
CCCC(C)NC(=O)c1sc2nc3n(c(=O)c2c1C)CCC3 (stereo unspecified)	3.5	100.9	99.0	-1.5	·	·	·
Cc1ccc(C(=O)C(c2ccccc2)N2Cc3ccccc3C2=N)cc1 (stereo unspecified)	0.1	106.5	100.1	-7.4	·	·	·
O=C(c1ccc2nc(N3CCOCC3)sc2c1)N1CCCC1	-10.5	101.2	107.8	-4.3	·	·	·
COc1ccc(OCCSc2ncccn2)cc1	0.4	153.6*	101.5	-51.0	181.0*	126.6	120.0*
Nc1nc(CSC(=S)N2CCOCC2)nc(Nc2ccc(F)cc2)n1	-9.3	101.9	107.6	-2.1	·	·	·
Brc1ccc2ncc(Br)cc2c1	-6.3	105.1	104.2	-5.8	·	·	·
COCCn1c(C)cc(C(=O)CSc2nc3ccccc3o2)c1C	33.4	157.7*	74.2	-63.0	215.5*	121.0	107.0
CC(C)c1ccc(NC(=O)N2CCc3ccccc3C2)cc1	-9.0	155.5*	114.4	-62.3	147.9*	130.9	119.5*
O=C(Oc1ccc2ccccc2c1Cl)N1CCCCCC1	3.0	173.7*	102.1	-81.4	211.1*	118.4	140.7*
CCOC(=O)C1(Cc2ccccc2)CCN(Cc2cc(OC)c3c(c2)OCO3)CC1	-4.3	99.0	107.7	-0.6	·	·	·
O=C(Nc1nc2ccccc2s1)C1CCCO1 (stereo unspecified)	12.1	151.0*	93.9	-55.8	166.3*	122.2	108.1
O=C(Nc1cccc(Cl)c1)c1cnn2cccnc12	-24.4	157.1*	123.2	-59.4	177.9*	130.3	122.8*
CN(Cc1cn(C)nc1-c1ccccc1F)CC1CCCCO1 (stereo unspecified)	3.7	114.4	100.6	-17.7	·	·	·
CN(/N=C/c1ccc2c(c1)OCO2)c1ccccc1	2.1	155.1*	101.2	-61.0	180.5*	138.7*	108.3
O=C1C2ON(c3ccc(Cl)cc3)C(c3ccco3)C2C(=O)N1c1ccccc1 (stereo unspecified)	-6.0	109.3	107.7	-10.5	·	·	·
C/C(=C\c1ccco1)CN1CCN(Cc2ccc(C)o2)C(CCO)C1 (stereo unspecified)	-0.2	102.5	103.3	-4.7	·	·	·
Cc1cc(C(=O)Cn2nc(C(=O)O)c3ccccc3c2=O)c(C)n1-c1ccc(F)cc1	12.2	108.9	93.2	-10.0	·	·	·
CCOC(=O)c1cnc2c(-c3ccccc3)cnn2c1N	39.1	186.3*	69.3	-94.9	245.6*	118.7	98.7
CCOC(=O)c1sc2nc3c(cc2c1N)COC(C(C)C)C3 (stereo unspecified)	37.3	214.4*	70.6	-125.5	233.0*	109.6	75.3
CSc1ncccc1C(=O)OCC(=O)c1cccc(Br)c1	4.8	104.1	99.1	-6.5	·	·	·
O=C(CCc1nnc(C2CCCCC2)o1)N1CCN(c2ccccc2F)CC1	-12.8	163.4*	115.9	-73.1	172.1*	136.6*	117.0*
CCc1ccc(C2=NN(S(C)(=O)=O)C(c3cccs3)C2)cc1 (stereo unspecified)	-27.0	156.5*	126.1	-61.5	217.8*	142.0*	128.5*
COc1cc(SC)ccc1C(=O)Nc1ncc(Cl)cc1Cl	18.8	151.2*	87.6	-54.5	174.3*	125.4	93.8
